Compound activity (PubChem BioAssay)
NSD2 inh = blocks human histone methyltransferase NSD2; inhibition, % at 12.5 µM; hit rate 0.54% among 310,000; O96028; AID 743445; NSD2 peptide methylation, AlphaScreen, 120 min; in the data active = inhibition above about 50%
SIRT5 inh = blocks human SIRT5 desuccinylation of peptide | Purified SirT5, succinyl-peptide AMC, trypsin-coupled fluorescence | inhibition, % at 15 µM | hit rate 1.1% among 330,000; in the data active = inhibition above about 15%
Target sequence (Q9NXA8 whole entry, looked up): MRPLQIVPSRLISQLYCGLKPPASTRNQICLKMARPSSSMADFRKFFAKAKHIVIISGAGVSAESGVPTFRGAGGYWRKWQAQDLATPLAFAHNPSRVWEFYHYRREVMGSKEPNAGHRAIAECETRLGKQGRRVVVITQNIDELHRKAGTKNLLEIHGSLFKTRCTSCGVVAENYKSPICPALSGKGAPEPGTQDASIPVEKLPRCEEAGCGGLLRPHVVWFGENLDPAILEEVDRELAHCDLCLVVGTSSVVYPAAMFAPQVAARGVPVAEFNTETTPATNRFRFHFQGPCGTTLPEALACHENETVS
FGF22 binding = shifts melting point of recombinant human FGF22 | recombinant FGF22 thermal shift, SYPRO orange fluorescence; percent of sucrose octasulfate shift, DMSO zero | activity (Tm shift, normalised), % at 9.99 µM | hit rate 1.5% among 340,000;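 active = mean Tm shift, scaled 0 neutral to 100 positive control, at about 1.3% or above, every replicate too, limit read from the data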
Target sequence (Q9HCT0 whole entry, looked up): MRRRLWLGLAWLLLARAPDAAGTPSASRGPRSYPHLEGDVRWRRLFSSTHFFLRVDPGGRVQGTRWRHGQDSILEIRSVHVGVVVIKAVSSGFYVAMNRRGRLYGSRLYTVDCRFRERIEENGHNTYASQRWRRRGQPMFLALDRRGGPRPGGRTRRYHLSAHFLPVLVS
UCH37 DUB inh = blocks the human deubiquitinase UCH37; hit rate 0.33% among 330,000; AID 588478; purified proteasome/UCH37, Ub-AMC cleavage fluorescence; inhibition, % (concentration not given with the values);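 active = mean inhibition over replicate wells above about 20%, limit read from the data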;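 note: 0% = compound-free wells with enzyme and 100% = wells lacking proteasome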
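Signal – fluorescence, ex 355 nm, em 460 nm · System – Proteasome-bound UCH37 · Input – 0.15 nM proteasome as dispensed · Timing – 30 min preincubation with enzyme, 25 min cleavage at room temperature · Read-out basis – percent inhibition of cleavage signal versus uninhibited and no-proteasome wells · Medium – Tris-HCl pH 7.4 with ATP-MgCl2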
CASP6 VEID inh = caspase-6 (human) enzyme inhibition; P55212; purified caspase-6, Z-VEID-R110 cleavage fluorescence; inhibition, % at 12.5 µM; hit rate 0.53% among 350,000;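 active = mean inhibition across replicates at least about 35%, with every replicate also reaching that limit, limit read from the data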;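 note: 0% = median of neutral control wells and 100% = no fluorescence left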
Numbers without * were called inactive; . = no result given; + = active, no number. Most compounds without a hit are left out; they make up all but 2.6% or so of the library.

SMILES	NSD2 inh	SIRT5 inh	FGF22 binding	UCH37 DUB inh	CASP6 VEID inh
Cc1ccc(S(=O)(=O)N(C)C[C@@H]2OCCCC[C@@H](C)Oc3ccc(NS(=O)(=O)c4ccccc4)cc3C(=O)N([C@H](C)CO)C[C@H]2C)cc1	.	21.6*	0.1	.	1.7
C(=NN=Cc1ccncc1)c1ccncc1	.	.	.	2.9	.
Cc1ccc(S(=O)(=O)Nc2ccc3c(c2)C(=O)N([C@H](C)CO)C[C@@H](C)[C@H](CN(C)S(=O)(=O)c2ccccc2)OCCCC[C@H](C)O3)cc1	.	10.0	.	.	3.3
C[C@@H]1CN([C@H](C)CO)S(=O)(=O)c2ccc(C#CC3(O)CCCC3)cc2O[C@H]1CN(C)C(=O)c1cccnc1	.	26.8*	-0.1	.	0.3
NS(=O)(=O)c1ccc(CCNC(=O)c2cccc(S(=O)(=O)N3CCCC3)c2)cc1	-0.4	-2.1	0.6	2.1	4.2
Cc1noc(C)c1S(=O)(=O)Nc1ccc2c(c1)C(=O)N([C@H](C)CO)C[C@@H](C)[C@@H](CN(C)Cc1ccc(C(F)(F)F)cc1)OCCCC[C@@H](C)O2	.	24.2*	-0.4	.	-2.5
COc1ccccc1NC(=O)N1CCCCN2[C@@H](CO)[C@H](c3ccc(C#CC4CCCC4)cc3)[C@@H]2C1	.	16.9*	-0.9	.	-1.0
Nc1nonc1-n1nnc(C(=O)NN=Cc2c(F)cccc2Cl)c1-c1ccc2c(c1)OCO2	.	.	.	-57.4	.
Cc1ccn2c(NC3CCCCC3)c(-c3cccc(-c4cccc(Cl)c4)c3)nc2c1	.	16.5*	0.1	.	-1.1
COc1ccc(NC(=O)N(C)C[C@@H]2Oc3c(NC(=O)C4CC4)cccc3C(=O)N([C@H](C)CO)C[C@@H]2C)cc1	.	-1.9	0.0	.	-1.3
CC1CCCCC1NS(=O)(=O)c1ccc(S(=O)(=O)N2CCN(CCC#N)CC2)cc1 (stereo not drawn)	.	.	41.2	1.8	44.8*
COc1ccc(C2/C(=C(/O)c3ccc4c(c3)CC(C)O4)C(=O)C(=O)N2CCCN2CCOCC2)cc1 (stereo not drawn)	2.3	0.8	-0.2	21.1*	-1.5
Cc1ccc(N(C)S(=O)(=O)c2cccc(C(=O)Nc3ccc(N4CCOCC4)cc3)c2)cc1	2.4	9.2	-0.3	2.4	3.3
O=C(CSc1cccc[n+]1[O-])CSc1cccc[n+]1[O-]	-2.5	-1.2	43.1*	0.6	3.0
O=C(NCc1ccc(Cl)cc1)C(=O)NN=Cc1ccc(Br)cc1	.	.	.	-0.7	.
C[C@H](CO)N1C[C@H](C)[C@@H](CN(C)C)Oc2ncc(-c3ccc(C(=O)N(C)C)cc3)cc2C1=O	.	-10.7	-0.1	.	3.6
CN(C)C(=O)[C@@H]1[C@@H](CO)[C@@H]2Cn3c(ccc(-c4ccccc4)c3=O)[C@H]1N2CCc1ccccc1	.	28.9*	0.2	.	-2.1
COc1ccc(S(=O)(=O)N(C)C[C@@H]2OCCCC[C@H](C)Oc3ccc(NS(=O)(=O)c4ccc(C)cc4)cc3C(=O)N([C@H](C)CO)C[C@H]2C)cc1	.	21.6*	0.6	.	-0.4
O=C(C[C@H]1CC[C@H](NS(=O)(=O)c2ccccc2)[C@@H](CO)O1)N1CCC(Cc2ccccc2)CC1	.	-2.5	-0.2	.	2.4
COc1ccc2c3c([nH]c2c1)[C@@H](CO)N(Cc1ccncc1)CC31CCN(Cc2ccc(-c3ccccn3)cc2)CC1	.	6.5	-0.1	.	-1.0
COc1ccc(NC(=O)Nc2ccc3c(c2)CC(=O)N([C@@H](C)CO)C[C@H](C)[C@H](CN(C)S(=O)(=O)c2ccc(F)cc2)O3)cc1	.	-0.5	0.3	.	3.8
CC[C@H](C)[C@H](NC(N)=O)C(=O)Nc1ccc(OC)c(Cl)c1	-2.7	.	-0.1	2.2	-2.9
COCCN(C(=O)/C=C/c1cccc([N+](=O)[O-])c1)c1c(N)n(Cc2ccccc2)c(=O)[nH]c1=O	-2.7	2.8	0.3	3.7	1.0
CCCC(=O)Nc1ccc2c(c1)OC[C@@H](C)N(C(=O)CC1CC1)C[C@@H](C)[C@@H](OC)CN(C)C2=O	.	-0.7	0.2	.	0.6
C/C=C/c1ccc([C@H]2[C@@H](CO)N(C(=O)C3CC3)[C@H]2CN(C)C(C)=O)cc1	.	0.8	0.2	.	1.6
SMILES	NSD2 inh	SIRT5 inh	FGF22 binding	UCH37 DUB inh	CASP6 VEID inh
Cc1ccc(S(=O)(=O)N(C)C[C@@H]2OCCCC[C@@H](C)Oc3ccc(NS(=O)(=O)c4ccc(F)cc4)cc3C(=O)N([C@@H](C)CO)C[C@@H]2C)cc1	.	29.1*	0.0	.	1.5
COc1nc(C)c2cc(C)oc2n1	-2.0	-3.6	-0.2	2.5	51.3*
Cc1ccccc1S(=O)(=O)N1[C@@H](c2ccc(F)cc2)C(C(=O)O)=CC[C@H]1c1ccc(Cl)cc1	.	2.5	2.2*	1.2	2.9
C[C@H]1CN([C@@H](C)CO)C(=O)c2c(c3ccccc3n2C)-c2ccccc2CO[C@@H]1CN(C)Cc1ccc2c(c1)OCO2	.	19.5*	.	.	3.7
Cc1ccc(NC(=O)c2cc(S(=O)(=O)NCC3CCCO3)ccc2F)cc1 (stereo not drawn)	0.9	.	-0.4	.	42.5*
Cc1noc(C)c1NC(=O)N(C)C[C@H]1Oc2ccc(NS(=O)(=O)c3ccc(F)cc3)cc2CC(=O)N([C@@H](C)CO)C[C@@H]1C	.	-1.3	0.0	.	-2.1
Cc1ccc(S(=O)(=O)Nc2cccc3c2O[C@H](CN(C)C(=O)Nc2ccc(C(F)(F)F)cc2)[C@H](C)CN([C@H](C)CO)C3=O)cc1	.	11.3	0.7	.	-0.2
CC1CCCCN1C(=O)CCc1nnc(Cc2c[nH]c3ccccc23)o1 (stereo not drawn)	0.3	-2.6	43.7*	0.9	-0.4
COc1ccc(NC(=S)Nc2cc(C(F)(F)F)ccc2F)cc1	-1.0	-0.6	44.1*	2.4	-2.0
C[C@@H]1CCCCO[C@@H](CN(C)Cc2ccc(Cl)c(Cl)c2)[C@@H](C)CN([C@H](C)CO)C(=O)c2cc(NC(=O)c3ccncc3)ccc2O1	.	15.1*	0.0	.	-0.4
CO[C@@H](CN(C)S(=O)(=O)c1cccc(Cl)c1)[C@@H](C)CN(C(=O)Nc1ccccc1F)[C@@H](C)CO	.	6.6	-0.2	.	3.6
COCCNC(=O)c1cc2c(c(-c3cccc(-c4cccc(F)c4)c3)n1)[C@@H](CCO)N(S(=O)C(C)(C)C)C2 (stereo partly drawn)	.	-4.1	-0.4	.	-1.2
CCC(=O)Nc1ccc2c(c1)C(=O)N(C)C[C@@H](OC)[C@@H](C)CN(C(=O)CC1CC1)[C@H](C)CO2	.	-1.7	0.5	.	.
O=C(CN1CC(c2ccccc2)CC1=O)N/N=C/c1cc(Br)ccc1O (stereo not drawn)	-0.3	20.2*	0.3	.	20.4
Cc1ccc(-n2nnnc2Sc2nc([N+](=O)[O-])nn2C)cc1C	-1.4	.	.	20.1*	.
CN(C)C(=S)Nn1c(-c2ccccc2)nc2ccccc2c1=O	-5.3	-4.7	-0.1	25.1*	-1.4
COc1ccc(C)cc1Nc1n[n+](-c2ccccc2)c(-c2ccc(C(=O)O)cc2)s1	.	1.8	44.0*	3.2	19.0
COc1ccc(S(=O)(=O)Nc2ccc3c(c2)C(=O)N([C@H](C)CO)C[C@@H](C)[C@@H](CN(C)Cc2ccc(Oc4ccccc4)cc2)O3)cc1	.	29.8*	-0.4	.	-0.1
CCOC(=O)c1c(NC(=O)CSc2ncccn2)sc2c1CCN(Cc1ccccc1)C2	-1.7	4.4	42.9*	-0.8	-1.7
COC(=O)CSc1nc(N)nc(C)c1Cl	-2.7	-1.6	42.3	2.6	0.4
Oc1ccccc1N=Cc1c(O)ccc2ccccc12	-0.2	23.1*	-0.1	3.8	-0.1
CC(=NNC(=O)CCC1C(=O)NN=C1C)c1ccccc1 (stereo not drawn)	.	.	.	2.4	.
Nc1ncnc2c1ncn2C1O[C@H](CO)[C@@H](O)[C@@H]1O (stereo partly drawn)	.	1.4	0.0	2.8	13.0
c1ccc(CCNc2ccc3nncn3n2)cc1	.	-3.2	0.2	0.5	-1.5
C#CCNC(=O)C[C@@H]1C[C@@]2(C(=O)OCC)CCC=C2N(Cc2ccc(Cl)cc2Cl)C1=O	.	-0.1	-0.6	.	76.5*
CCCCCCn1cc(CN2CC(N3CCSCC3)CS2(=O)=O)nn1 (stereo not drawn)	.	17.4*	-0.1	.	-1.3
